Article PMC2874265 (Journal of Medicinal Chemistry, 2010)

Legend:
S. aureus ATCC 29213 = assay: S. aureus MIC, broth microdilution; type: cell-based; details: for S. aureus MIC: S. aureus ATCC 29213, broth microdilution; for MIC: Staphylococcus aureus, ATCC29213, read-out: S. aureus MIC + 2% BSA
Outline: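 Broth microdilution MIC per CLSI recommendations against S. aureus ATCC 29213. Protein-shift runs added 2% w/v bovine serum albumin to the assay. End point reproducible within one 2-fold dilution.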

S. aureus (Smith) = assay: Murine septicaemia model of staphylococcal infection; type: in vivo; details: SC, 3, 10, or 30 mg/kg
[1] = Mouse intravenous pharmacokinetics; type: in vivo
Outline: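 Mice dosed intravenously, either 3 mg/kg given individually or 2 mg/kg in a cassette. Plasma sampled at 5, 15, 30, 60, 120, 240 and 480 min and concentrations measured by LC/MS/MS. AUC, C0, CL, T1/2 and V calculated from plasma concentrations.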

With `NC(=O)c1c(F)ccc(OCc2nc3cc(C(F)(F)F)ccc3s2)c1F` [8e] as the compound, how does the “S. aureus MIC” value (S. aureus ATCC 29213) read?
Its value is “submicrogram/mL”.

Which MIC (S. aureus ATCC 29213) does the source give for `NC(=O)c1c(F)ccc(OCc2nc3cc(-c4ccccc4)ccc3s2)c1F` [compound 8a] here?
The MIC was 4 µg/mL.

Which results are given for `CCOc1ccc2sc(COc3ccc(F)c(C(N)=O)c3F)nc2c1` [compound 8b]?
S. aureus MIC (S. aureus ATCC 29213): submicrogram/mL; MIC (S. aureus ATCC 29213): 0.5 µg/mL

For `NC(=O)c1c(F)ccc(OCc2nc3cc(Br)ccc3s2)c1F` [compound 8d], which “S. aureus MIC” value (S. aureus ATCC 29213) is on record?
Its value is “submicrogram/mL”.

With `NC(=O)c1c(F)ccc(OCc2nc3cc(Cl)ccc3s2)c1F` [compound 8j] as the compound, how does the “survival of infected mice” value (S. aureus (Smith)) read?
The value was “died on day 2”.

What about the V ([1]; intravenous, 2 mg/kg in a cassette) of the same compound?
The V was 5.8 L/kg.

And the AUC ([1]; plasma, iv, 2 mg/kg)?
Its AUC is 100 ng·h/mL.

What about the C0 ([1]; plasma, iv, 2 mg/kg) of the same compound?
Its C0 is 500 ng/mL.

What about the clearance ([1]; plasma, iv, 2 mg/kg) of the same compound?
Its clearance is 315 mL/min/kg.

And the half-life ([1]; plasma, iv, 2 mg/kg)?
The half-life was 13 min.

What about the MIC (S. aureus ATCC 29213) of the same compound?
The MIC was 2 µg/mL.

For `CCCc1ccc2sc(COc3ccc(F)c(C(N)=O)c3F)nc2c1` [compound 11], which “S. aureus MIC” value (S. aureus ATCC 29213) is on record?
Its value is “submicrogram/mL”.

Which MIC (S. aureus ATCC 29213) does the source give for `COc1cc2nc(COc3ccc(F)c(C(N)=O)c3F)sc2nc1Cl` [compound 28d] here?
The MIC was > 64 µg/mL.
